Measurements published in ChEMBL document CHEMBL5058577, “EUbOPEN Chemogenomics Library 2 (Multiplex)” (2022).

System: U2OS
Experiment: Multiplex assay against U2OS
Assay type: toxicity, cell-based
Details: human
Method in brief: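 Imaging took place on a CQ1 microscope at 37°C and 5% CO2 once compound had been added to live cells stained at seeding with Hoechst33342, BioTracker Green Microtubule Cytoskeleton Dye, MitoTracker Red and Annexin V Alexa Fluor 680. CellPathfinder machine-learning gating classed cells as Hoechst high-intensity objects or normal cells, classed normal cells as having healthy, pyknosed or fragmented nuclei, and classed pyknosed cells as mitotic or apoptotic. Tubulin, mitochondrial-mass and membrane-permeability phenotypes are per cents of the healthy-nucleus cells.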

[1] = 12 h, 1 µM, compound concentration 1 uM, replicate 1
[2] = 12 h, 1 µM, compound concentration 1 uM, replicate 2
[3] = 12 h, 10 µM, compound concentration 10 uM, replicate 1
[4] = 12 h, 10 µM, compound concentration 10 uM, replicate 2
[5] = 24 h, 1 µM, compound concentration 1 uM, replicate 1
[6] = 24 h, 1 µM, compound concentration 1 uM, replicate 2
[7] = 24 h, 10 µM, compound concentration 10 uM, replicate 1
[8] = 24 h, 10 µM, compound concentration 10 uM, replicate 2
[9] = 48 h, 1 µM, compound concentration 1 uM, replicate 1
[10] = 48 h, 1 µM, compound concentration 1 uM, replicate 2
[11] = 48 h, 10 µM, compound concentration 10 uM, replicate 1
[12] = 48 h, 10 µM, compound concentration 10 uM, replicate 2

Compound: CN1CCN2c3ccccc3Cc3ccccc3C2C1.Cl (stereo not drawn) [MIANSERIN HYDROCHLORIDE]
- Population Apoptotic (%) [1]: 91%
- Population Fragmented Nuclei (%) [1]: 35%
- Population Healthy Nuclei (%) [1]: 56%
- Population Hoechst High Intensity Objects (%) [1]: 3%
- Population Membrane Permeable-Phenotype (%) [1]: 7%
- Population Mitochondria Different-Phenotype (%) [1]: 4%
- Population Mitotic Cells (%) [1]: 8%
- Population Normal (%) [1]: 96%
- Population Pyknosed Nuclei (%) [1]: 7%
- Population Tubulin-Different-Phenotype (%) [1]: 5%
- Total Cell Count [1]: 162
- Population Apoptotic (%) [2]: 83%
- Population Fragmented Nuclei (%) [2]: 16%
- Population Healthy Nuclei (%) [2]: 77%
- Population Hoechst High Intensity Objects (%) [2]: 1%
- Population Membrane Permeable-Phenotype (%) [2]: 3%
- Population Mitochondria Different-Phenotype (%) [2]: 3%
- Population Mitotic Cells (%) [2]: 16%
- Population Normal (%) [2]: 98%
- Population Pyknosed Nuclei (%) [2]: 5%
- Population Tubulin-Different-Phenotype (%) [2]: 2%
- Total Cell Count [2]: 109
- Population Apoptotic (%) [3]: 78%
- Population Fragmented Nuclei (%) [3]: 23%
- Population Healthy Nuclei (%) [3]: 68%
- Population Hoechst High Intensity Objects (%) [3]: 2%
- Population Membrane Permeable-Phenotype (%) [3]: 7%
- Population Mitochondria Different-Phenotype (%) [3]: 3%
- Population Mitotic Cells (%) [3]: 21%
- Population Normal (%) [3]: 97%
- Population Pyknosed Nuclei (%) [3]: 8%
- Population Tubulin-Different-Phenotype (%) [3]: 4%
- Total Cell Count [3]: 277
- Population Apoptotic (%) [4]: 86%
- Population Fragmented Nuclei (%) [4]: 12%
- Population Healthy Nuclei (%) [4]: 77%
- Population Hoechst High Intensity Objects (%) [4]: 1%
- Population Membrane Permeable-Phenotype (%) [4]: 1%
- Population Mitochondria Different-Phenotype (%) [4]: 2%
- Population Mitotic Cells (%) [4]: 13%
- Population Normal (%) [4]: 98%
- Population Pyknosed Nuclei (%) [4]: 10%
- Population Tubulin-Different-Phenotype (%) [4]: 0%
- Total Cell Count [4]: 152
- Population Apoptotic (%) [5]: 88%
- Population Fragmented Nuclei (%) [5]: 34%
- Population Healthy Nuclei (%) [5]: 56%
- Population Hoechst High Intensity Objects (%) [5]: 1%
- Population Membrane Permeable-Phenotype (%) [5]: 6%
- Population Mitochondria Different-Phenotype (%) [5]: 1%
- Population Mitotic Cells (%) [5]: 11%
- Population Normal (%) [5]: 98%
- Population Pyknosed Nuclei (%) [5]: 8%
- Population Tubulin-Different-Phenotype (%) [5]: 4%
- Total Cell Count [5]: 197
- Population Apoptotic (%) [6]: 75%
- Population Fragmented Nuclei (%) [6]: 23%
- Population Healthy Nuclei (%) [6]: 70%
- Population Hoechst High Intensity Objects (%) [6]: 2%
- Population Membrane Permeable-Phenotype (%) [6]: 4%
- Population Mitochondria Different-Phenotype (%) [6]: 3%
- Population Mitotic Cells (%) [6]: 25%
- Population Normal (%) [6]: 97%
- Population Pyknosed Nuclei (%) [6]: 5%
- Population Tubulin-Different-Phenotype (%) [6]: 3%
- Total Cell Count [6]: 142
- Population Apoptotic (%) [7]: 69%
- Population Fragmented Nuclei (%) [7]: 21%
- Population Healthy Nuclei (%) [7]: 68%
- Population Hoechst High Intensity Objects (%) [7]: 1%
- Population Membrane Permeable-Phenotype (%) [7]: 9%
- Population Mitochondria Different-Phenotype (%) [7]: 2%
- Population Mitotic Cells (%) [7]: 30%
- Population Normal (%) [7]: 98%
- Population Pyknosed Nuclei (%) [7]: 10%
- Population Tubulin-Different-Phenotype (%) [7]: 2%
- Total Cell Count [7]: 319
- Population Apoptotic (%) [8]: 93%
- Population Fragmented Nuclei (%) [8]: 13%
- Population Healthy Nuclei (%) [8]: 77%
- Population Hoechst High Intensity Objects (%) [8]: 2%
- Population Membrane Permeable-Phenotype (%) [8]: 7%
- Population Mitochondria Different-Phenotype (%) [8]: 3%
- Population Mitotic Cells (%) [8]: 6%
- Population Normal (%) [8]: 97%
- Population Pyknosed Nuclei (%) [8]: 8%
- Total Cell Count [8]: 183
- Population Apoptotic (%) [9]: 78%
- Population Fragmented Nuclei (%) [9]: 28%
- Population Healthy Nuclei (%) [9]: 65%
- Population Hoechst High Intensity Objects (%) [9]: 2%
- Population Membrane Permeable-Phenotype (%) [9]: 5%
- Population Mitochondria Different-Phenotype (%) [9]: 2%
- Population Mitotic Cells (%) [9]: 21%
- Population Normal (%) [9]: 97%
- Population Pyknosed Nuclei (%) [9]: 5%
- Population Tubulin-Different-Phenotype (%) [9]: 4%
- Total Cell Count [9]: 269
- Population Fragmented Nuclei (%) [10]: 19%
- Population Healthy Nuclei (%) [10]: 71%
- Population Hoechst High Intensity Objects (%) [10]: 1%
- Population Membrane Permeable-Phenotype (%) [10]: 4%
- Population Mitochondria Different-Phenotype (%) [10]: 3%
- Population Normal (%) [10]: 98%
- Population Pyknosed Nuclei (%) [10]: 9%
- Population Tubulin-Different-Phenotype (%) [10]: 2%
- Total Cell Count [10]: 206
- Population Apoptotic (%) [11]: 91%
- Population Fragmented Nuclei (%) [11]: 18%
- Population Healthy Nuclei (%) [11]: 71%
- Population Hoechst High Intensity Objects (%) [11]: 4%
- Population Membrane Permeable-Phenotype (%) [11]: 4%
- Population Mitochondria Different-Phenotype (%) [11]: 2%
- Population Mitotic Cells (%) [11]: 8%
- Population Normal (%) [11]: 95%
- Population Pyknosed Nuclei (%) [11]: 9%
- Population Tubulin-Different-Phenotype (%) [11]: 1%
- Total Cell Count [11]: 397
- Population Apoptotic (%) [12]: 87%
- Population Fragmented Nuclei (%) [12]: 15%
- Population Healthy Nuclei (%) [12]: 73%
- Population Hoechst High Intensity Objects (%) [12]: 2%
- Population Mitochondria Different-Phenotype (%) [12]: 3%
- Population Mitotic Cells (%) [12]: 12%
- Population Normal (%) [12]: 97%
- Population Pyknosed Nuclei (%) [12]: 11%
- Population Tubulin-Different-Phenotype (%) [12]: 2%
- Total Cell Count [12]: 285
